# Results as given in ChEMBL document CHEMBL4033712, “Synthesis and biological evaluation of new C-12(α/β)-(N-) sulfamoyl-phenylamino-14-deoxy-andrographolide derivatives as potent anti-cancer agents” (Bioorg Med Chem Lett, 2017).
# Key:
# Assay type in all cases: functional
# HOP-92 [1] = experiment: Anticancer activity against human HOP92 cells assessed as cell growth at 10 uM after 48 hrs by sulforhodamine B assay relative to control; conditions: HOP-92, 48 h, read-out: Activity
# Procedure, shortened: (§1)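 Single-dose NCI-60 panel screen: compound added at 10 µM and the culture incubated 48 h. The end point was read by protein staining with sulforhodamine B. The value is percent growth of treated cells relative to untreated control cells, reported as a mean graph across the panel.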
# SNB-19 [2] = experiment: Anticancer activity against human SNB19 cells assessed as cell growth at 10 uM after 48 hrs by sulforhodamine B assay relative to control; conditions: SNB-19, 48 h, read-out: Activity; procedure, shortened: as §1
# SR = experiment: Growth inhibition of human SR cells incubated for 48 hrs by sulforhodamine B assay
# Procedure, shortened: (§2)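 NCI 60 human tumour cell line panel, five-dose study at 0.01, 0.1, 1, 10 and 100 µM, 48 h incubation. Sulforhodamine B protein-binding dye end point. GI50 (50% decrease in net cell growth), TGI (total growth inhibition) and LC50 (net 50% loss of initial cells) read from log concentration versus % growth inhibition curves.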
# A549 = experiment: Growth inhibition of human A549/ATCC cells incubated for 48 hrs by sulforhodamine B assay; conditions: A549, 48 h
# Procedure, shortened: (§3)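 NCI-60 five-dose screen at 0.01, 0.1, 1, 10 and 100 µM, 48 h incubation, sulforhodamine B end point. GI50 (50% decrease in net growth), TGI (total growth inhibition) and LC50 (net 50% loss of initial cells) taken from log concentration versus % growth inhibition curves.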
# HOP-92 [3] = experiment: Growth inhibition of human HOP92 cells incubated for 48 hrs by sulforhodamine B assay; conditions: HOP-92, 48 h; procedure, shortened: as §3
# NCI-H226 = experiment: Growth inhibition of human NCI-H226 cells incubated for 48 hrs by sulforhodamine B assay; conditions: NCI-H226, 48 h; procedure, shortened: as §3
# COLO 205 = experiment: Growth inhibition of human COLO205 cells incubated for 48 hrs by sulforhodamine B assay; conditions: COLO 205, 48 h; procedure, shortened: as §3
# HCC 2998 = experiment: Growth inhibition of human HCC2998 cells incubated for 48 hrs by sulforhodamine B assay; conditions: HCC 2998, 48 h; procedure, shortened: as §3
# SW-620 = experiment: Growth inhibition of human SW620 cells incubated for 48 hrs by sulforhodamine B assay; conditions: SW-620, 48 h; procedure, shortened: as §2
# SF-268 = experiment: Growth inhibition of human SF268 cells incubated for 48 hrs by sulforhodamine B assay; conditions: SF-268, 48 h; procedure, shortened: as §2
# SNB-19 [4] = experiment: Growth inhibition of human SNB19 cells incubated for 48 hrs by sulforhodamine B assay; conditions: SNB-19, 48 h; procedure, shortened: as §2
# SNB-75 = experiment: Growth inhibition of human SNB75 cells incubated for 48 hrs by sulforhodamine B assay; conditions: SNB-75, 48 h; procedure, shortened: as §2
# M14 = experiment: Growth inhibition of human M14 cells incubated for 48 hrs by sulforhodamine B assay; conditions: M14, 48 h; procedure, shortened: as §3
# MDA-MB-435 = experiment: Growth inhibition of human MDA-MB-435 cells incubated for 48 hrs by sulforhodamine B assay; conditions: MDA-MB-435, 48 h; procedure, shortened: as §3
# SK-MEL-2 = experiment: Growth inhibition of human SK-MEL-2 cells incubated for 48 hrs by sulforhodamine B assay; conditions: SK-MEL-2, 48 h; procedure, shortened: as §2
# SK-MEL-5 = experiment: Growth inhibition of human SK-MEL-5 cells incubated for 48 hrs by sulforhodamine B assay; conditions: SK-MEL-5, 48 h; procedure, shortened: as §2
# UACC-62 = experiment: Growth inhibition of human UACC62 cells incubated for 48 hrs by sulforhodamine B assay; conditions: UACC-62, 48 h; procedure, shortened: as §2
# OVCAR-5 = experiment: Growth inhibition of human OVCAR5 cells incubated for 48 hrs by sulforhodamine B assay; conditions: OVCAR-5, 48 h; procedure, shortened: as §3
# NCI/ADR-RES = experiment: Growth inhibition of human NCI/ADR-RES cells incubated for 48 hrs by sulforhodamine B assay; procedure, shortened: as §3
# SK-OV-3 = experiment: Growth inhibition of human SKOV3 cells incubated for 48 hrs by sulforhodamine B assay; conditions: SK-OV-3, 48 h; procedure, shortened: as §2
# RXF 393 = experiment: Growth inhibition of human RXF393 cells incubated for 48 hrs by sulforhodamine B assay; conditions: RXF 393, 48 h; procedure, shortened: as §2
# TK-10 = experiment: Growth inhibition of human TK10 cells incubated for 48 hrs by sulforhodamine B assay; conditions: TK-10, 48 h; procedure, shortened: as §2
# PC-3 = experiment: Growth inhibition of human PC3 cells incubated for 48 hrs by sulforhodamine B assay; conditions: PC-3, 48 h; procedure, shortened: as §3
# MCF7 = experiment: Growth inhibition of human MCF7 cells incubated for 48 hrs by sulforhodamine B assay; conditions: MCF7, 48 h; procedure, shortened: as §3
# MDA-MB-231 = experiment: Growth inhibition of human MDA-MB-231 cells incubated for 48 hrs by sulforhodamine B assay; conditions: MDA-MB-231, 48 h; procedure, shortened: as §3
# T47D = experiment: Growth inhibition of human T47D cells incubated for 48 hrs by sulforhodamine B assay; procedure, shortened: as §2
# MDA-MB-468 = experiment: Growth inhibition of human MDA-MB-468 cells incubated for 48 hrs by sulforhodamine B assay; conditions: MDA-MB-468, 48 h; procedure, shortened: as §3
# SF-539 = experiment: Anticancer activity against human SF539 cells assessed as cell growth at 10 uM after 48 hrs by sulforhodamine B assay relative to control; conditions: SF-539, 48 h, read-out: Activity; procedure, shortened: as §1
# [5] = read-out: LC50 (the source's name)
smiles,measurement,setting,value
C=C1CC[C@@H]2[C@](C)(COC(C)=O)[C@H](OC(C)=O)CC[C@@]2(C)[C@H]1CC(Nc1ccc(S(=O)(=O)Nc2nc(C)cc(C)n2)cc1)C1=CCOC1=O (stereo partly drawn),growth at 10 µM,HOP-92 [1],90.1%
same,growth at 10 µM,SNB-19 [2],100%
C=C1CC[C@@H]2[C@](C)(COC(C)=O)[C@H](OC(C)=O)CC[C@@]2(C)[C@H]1CC(Nc1ccc(S(=O)(=O)Nc2ncccn2)cc1)C1=CCOC1=O (stereo partly drawn),GI50,SR,0.31 µM
same,TGI,SR,17.2 µM
same,CC50,SR; [5],> 100 µM
same,GI50,A549,3.18 µM
same,TGI,A549,9.98 µM
same,CC50,A549; [5],34.6 µM
same,GI50,HOP-92 [3],3.1 µM
same,TGI,HOP-92 [3],8.85 µM
same,CC50,HOP-92 [3]; [5],31.1 µM
same,GI50,NCI-H226,1.63 µM
same,TGI,NCI-H226,3.57 µM
same,GI50,COLO 205,1.78 µM
same,TGI,COLO 205,3.8 µM
same,CC50,COLO 205; [5],8.11 µM
same,GI50,HCC 2998,2.1 µM
same,TGI,HCC 2998,3.81 µM
same,CC50,HCC 2998; [5],6.9 µM
same,GI50,SW-620,0.86 µM
same,TGI,SW-620,2.25 µM
same,CC50,SW-620; [5],5.36 µM
same,GI50,SF-268,1.93 µM
same,TGI,SF-268,4.16 µM
same,CC50,SF-268; [5],8.97 µM
same,GI50,SNB-19 [4],1.63 µM
same,TGI,SNB-19 [4],3.76 µM
same,CC50,SNB-19 [4]; [5],8.65 µM
same,GI50,SNB-75,1.27 µM
same,TGI,SNB-75,3.23 µM
same,CC50,SNB-75; [5],8.2 µM
same,GI50,M14,1.44 µM
same,TGI,M14,3.98 µM
same,CC50,M14; [5],15.9 µM
same,GI50,MDA-MB-435,1.58 µM
same,TGI,MDA-MB-435,3.77 µM
same,CC50,MDA-MB-435; [5],9.04 µM
same,GI50,SK-MEL-2,2.36 µM
same,TGI,SK-MEL-2,7.2 µM
same,CC50,SK-MEL-2; [5],30.4 µM
same,GI50,SK-MEL-5,1.9 µM
same,TGI,SK-MEL-5,3.85 µM
same,CC50,SK-MEL-5; [5],7.81 µM
same,GI50,UACC-62,1.11 µM
same,TGI,UACC-62,2.56 µM
same,CC50,UACC-62; [5],5.91 µM
same,GI50,OVCAR-5,1.98 µM
same,LC50 (concentration causing net 50% loss of initial cells),OVCAR-5,7.47 µM
same,TGI,OVCAR-5,3.85 µM
same,GI50,NCI/ADR-RES,1.83 µM
same,LC50 (concentration giving net 50% loss of initial cells),NCI/ADR-RES,> 100 µM
same,TGI,NCI/ADR-RES,5.28 µM
same,GI50,SK-OV-3,6.27 µM
same,TGI,SK-OV-3,18.3 µM
same,CC50,SK-OV-3; [5],42.8 µM
same,GI50,RXF 393,1.95 µM
same,TGI,RXF 393,3.58 µM
same,CC50,RXF 393; [5],6.6 µM
same,GI50,TK-10,2.77 µM
same,TGI,TK-10,6.03 µM
same,CC50,TK-10; [5],18.3 µM
same,GI50,PC-3,2.11 µM
same,TGI,PC-3,5.07 µM
same,CC50,PC-3; [5],17.5 µM
same,GI50,MCF7,1.07 µM
same,TGI,MCF7,4.54 µM
same,CC50,MCF7; [5],> 100 µM
same,GI50,MDA-MB-231,1.95 µM
same,LC50 (concentration giving net 50% loss of initial cells),MDA-MB-231,7.91 µM
same,TGI,MDA-MB-231,3.93 µM
same,GI50,T47D,2 µM
same,TGI,T47D,5.46 µM
same,CC50,T47D; [5],> 100 µM
same,GI50,MDA-MB-468,1.33 µM
same,TGI,MDA-MB-468,3.57 µM
same,growth at 10 µM,HOP-92 [1],56.3%
same,growth at 10 µM,SF-539,-69%
same,growth at 10 µM,SNB-19 [2],36.7%
